From ChEMBL document CHEMBL4196177, “Synthesis, Evaluation, and Structure-Activity Relationship Study of Lanosterol Derivatives To Reverse Mutant-Crystallin-Induced Protein Aggregation” (J Med Chem, 2018)
Activity calls are given as the source filed them. The calls are words filed in the database; no cut-off is given here.

Key:
Assay type in all cases: cell-based
[1] = system: T1, Alpha-crystallin B chain (Homo sapiens), P02511 [R120G]; assay: Inhibition of alpha-crystallin B R120G mutant (unknown origin)-induced intracellular protein aggregation expressed in human HeLa cells at 4 uM incubated for 6 to 8 hrs by fluorescence microscopy relative to untreated control
T1 sequence (whole entry): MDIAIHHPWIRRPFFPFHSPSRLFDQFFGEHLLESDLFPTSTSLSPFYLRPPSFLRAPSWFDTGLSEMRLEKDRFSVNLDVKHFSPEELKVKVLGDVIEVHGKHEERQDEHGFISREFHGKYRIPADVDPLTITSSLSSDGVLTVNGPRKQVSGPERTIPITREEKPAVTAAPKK
In short: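 Cells were transfected with mutant crystallin constructs using Lipofectamine 2000 and cultured for 16 h until the overexpressed mutants formed aggregates. Compounds were then added to the culture medium and incubated for 6~8 h. Aggregate dissolution was scored by fluorescence microscopy. For αB R120G, % inhibition at 0.4 and 4 µM was calculated against DMSO-treated cells; values are mean ± error.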

[2] = system: T2, Alpha-crystallin A chain (Homo sapiens), P02489 [Y118D]; assay: Inhibition of alpha-crystallin A Y118D mutant (unknown origin)-induced intracellular protein aggregation expressed in human HeLa cells or HLE-B3 cells at 4 uM incubated for 6 to 8 hrs by fluorescence microscopy relative to untreated control
T2 sequence (whole entry): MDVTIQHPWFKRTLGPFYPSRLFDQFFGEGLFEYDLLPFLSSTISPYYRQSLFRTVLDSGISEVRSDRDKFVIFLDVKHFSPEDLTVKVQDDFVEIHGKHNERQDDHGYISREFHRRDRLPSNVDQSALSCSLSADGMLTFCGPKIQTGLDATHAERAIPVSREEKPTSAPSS
In short: (§1)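 Cells were transfected with mutant crystallin and incubated 16 h to overexpress it and form aggregates. Compounds were then added to the medium for 6~8 h. Aggregates were scored by fluorescence microscopy, and percent inhibition was calculated against DMSO-treated cells.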

HeLa = assay: Toxicity in human HeLa cells transfected with peGFP-N1 assessed as reduction in cell viability of at 0.04 to 4 uM incubated for 12 hrs by CCK8 assay
[3] = Toxicity in human HLE-B3 cells transfected with peGFP-N1 assessed as reduction in cell viability of at 0.04 to 4 uM incubated for 12 hrs by CCK8 assay
[4] = system: T1, Alpha-crystallin B chain (Homo sapiens), P02511 [R120G]; assay: Inhibition of alpha-crystallin B R120G mutant (unknown origin)-induced cytotoxicity in human HeLa cells assessed as increase in cell viability at 0.04 to 4 uM incubated for 12 hrs by CCK8 assay
[5] = system: T1, Alpha-crystallin B chain (Homo sapiens), P02511 [R120G]; assay: Inhibition of alpha-crystallin B R120G mutant (unknown origin)-induced cytotoxicity in human HLE-B3 cells assessed as increase in cell viability at 0.04 to 4 uM incubated for 12 hrs by CCK8 assay
[6] = system: T3, Beta-crystallin B2 (Homo sapiens), P43320 [V187E]; assay: Inhibition of beta-crystallin B2 V187E mutant (unknown origin)-induced cytotoxicity in human HeLa cells assessed as increase in cell viability at 0.04 to 4 uM incubated for 12 hrs by CCK8 assay
T3 sequence (whole entry): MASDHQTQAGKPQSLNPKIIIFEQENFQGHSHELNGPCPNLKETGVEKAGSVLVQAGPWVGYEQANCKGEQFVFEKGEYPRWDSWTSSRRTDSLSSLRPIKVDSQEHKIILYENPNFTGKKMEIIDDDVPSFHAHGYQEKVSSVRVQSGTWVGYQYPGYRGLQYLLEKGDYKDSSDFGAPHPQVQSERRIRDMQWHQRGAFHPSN

[7] = system: T3, Beta-crystallin B2 (Homo sapiens), P43320 [V187E]; assay: Inhibition of beta-crystallin B2 V187E mutant (unknown origin)-induced cytotoxicity in human HLE-B3 cells assessed as increase in cell viability at 0.04 to 4 uM incubated for 12 hrs by CCK8 assay
[8] = system: T4, Gamma-crystallin C (Homo sapiens), P07315 [G129C]; assay: Inhibition of gamma-crystallin C G129C mutant (unknown origin)-induced cytotoxicity in human HeLa cells assessed as increase in cell viability at 0.04 to 4 uM incubated for 12 hrs by CCK8 assay
T4 sequence (whole entry): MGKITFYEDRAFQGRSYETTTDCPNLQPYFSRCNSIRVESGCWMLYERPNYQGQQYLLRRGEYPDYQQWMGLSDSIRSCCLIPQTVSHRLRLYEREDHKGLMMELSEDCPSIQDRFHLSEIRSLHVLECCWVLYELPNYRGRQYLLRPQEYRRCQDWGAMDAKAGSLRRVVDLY

[9] = system: T4, Gamma-crystallin C (Homo sapiens), P07315 [G129C]; assay: Inhibition of gamma-crystallin C G129C mutant (unknown origin)-induced cytotoxicity in human HLE-B3 cells assessed as increase in cell viability at 0.04 to 4 uM incubated for 12 hrs by CCK8 assay
[10] = system: T3, Beta-crystallin B2 (Homo sapiens), P43320 [V187E]; assay: Inhibition of beta-crystallin B2 V187E mutant (unknown origin)-induced intracellular protein aggregation expressed in human HeLa cells or HLE-B3 cells at 4 uM incubated for 6 to 8 hrs by fluorescence microscopy relative to untreated control; in short: as §1
[11] = system: T4, Gamma-crystallin C (Homo sapiens), P07315 [G129C]; assay: Inhibition of gamma-crystallin C G129C mutant (unknown origin)-induced intracellular protein aggregation expressed in human HeLa cells or HLE-B3 cells at 4 uM incubated for 6 to 8 hrs by fluorescence microscopy relative to untreated control; in short: as §1
[12] = system: T5, Gamma-crystallin D (Homo sapiens), P07320 [W43R]; assay: Inhibition of gamma-crystallin D W43R mutant (unknown origin)-induced intracellular protein aggregation expressed in human HeLa cells or HLE-B3 cells at 4 uM incubated for 6 to 8 hrs by fluorescence microscopy relative to untreated control; in short: as §1
T5 sequence (whole entry): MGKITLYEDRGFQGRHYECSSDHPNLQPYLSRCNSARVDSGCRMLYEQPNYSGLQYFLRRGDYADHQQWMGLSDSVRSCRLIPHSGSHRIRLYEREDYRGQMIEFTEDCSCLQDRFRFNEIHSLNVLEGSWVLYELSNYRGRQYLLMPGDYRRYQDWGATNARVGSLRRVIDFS

For `O=C(O)COc1nn(Cc2ccccc2)c2ccccc12`, the inhibition [1] was “inactive”.
In the case of `C[C@H](CCCC(C)(C)O)[C@H]1CC[C@H]2[C@@H]3CC=C4C[C@@H](O)CC[C@]4(C)[C@H]3CC[C@]12C`, the inhibition [2] was “Active”, the Activity (HeLa) was “Toxic” and the Activity [3] was “Toxic”. For the same compound, the inhibition [4] was “inactive”, the inhibition [5] was “inactive” and the inhibition [6] was “inactive”. For the same compound, the inhibition [7] was “inactive”, the inhibition [8] was “inactive” and the inhibition [9] was “inactive”.
For `CC(C)=CCC[C@@H](C)[C@H]1CC[C@@]2(C)C3=C(CC[C@]12C)[C@@]1(C)CC[C@H](O)C(C)(C)[C@@H]1CC3`, the inhibition [2] was “Active”, the inhibition [10] was “Active” and the inhibition [11] was “Active”. For the same compound, the inhibition [12] was “Active”.
With `O=C1O[C@H]([C@@H](O)CO)C([O-])=C1O.[Na+]` the inhibition [1] was “inactive”.
For `N[C@@H](CCC(=O)N[C@@H](CS)C(=O)NCC(=O)O)C(=O)O`, the inhibition [1] was “inactive”.
In the case of `O=C(O)c1cc(O)c2c3nc4ccccc4oc-3cc(=O)c2n1`, the inhibition [1] was “inactive”.
